Source: article PMC5035790 (Annals of Oncology, 2016)

Test system: patients with advanced solid tumors or non-Hodgkin's lymphoma
Assay: Phase I dose-escalation study: safety, tolerability, MTD, adverse events
Format: in vivo, human
Procedure, shortened: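 Adults with advanced solid tumours (plus NHL and type 2 diabetic expansion cohorts) received a 1-h IV infusion on days 1, 8 and 15 of 28-day cycles over 0.1–1.2 mg/kg. Accelerated titration escalated the dose by 100% per cohort. MTD was the highest dose given to six patients with ≤1 DLT. Fasting was 8 h pre- and 3 h post-start on cycle 1 day 1. AEs were assessed at planned times each cycle and at follow-up.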

## COc1c(OCCCN2CCOCC2)ccc2c1N=C(NC(=O)c1cnc(N)nc1)N1CCN=C21 [copanlisib, Copanlisib]
0.8 mg/kg dose-escalation cohort
  dose-limiting toxicities (DLTs): no DLTs
14 of 57 patients
  dose modifications caused by drug-related AEs: 25%
NHL expansion, 0.8 mg/kg, n=9
  Any drug-related AE: 8 (89) n (%)
  Drug-related AEs of grade 3: 5 (56) n (%)
  Drug-related AEs of grade 4: 1 (11) n (%)
  Drug-related diarrhea, all grades: 3 (33) n (%)
  Drug-related diarrhea, grade 3: 0 n (%)
  Drug-related fatigue, all grades: 3 (33) n (%)
  Drug-related fatigue, grade 3: 0 n (%)
  Drug-related hyperglycemia, all grades: 8 (89) n (%)
  Drug-related hyperglycemia, grade 3: 3 (33) n (%)
  Drug-related hypertension, all grades: 3 (33) n (%)
  Drug-related hypertension, grade 3: 3 (33) n (%)
  Drug-related nausea, all grades: 7 (78) n (%)
  Drug-related nausea, grade 3: 0 n (%)
  Drug-related oral cavity mucositis, all grades: 3 (33) n (%)
  Drug-related oral cavity mucositis, grade 3: 0 n (%)
  Drug-related rash/desquamation, all grades: 2 (22) n (%)
  Drug-related rash/desquamation, grade 3: 1 (11) n (%)
  Drug-related vomiting, all grades: 1 (11) n (%)
  Drug-related vomiting, grade 3: 0 n (%)
All patients, n=57, text
  Drug-related hyperglycemia, all grades: 63%
  Drug-related hypertension, all grades: 21%
  Drug-related hypertension, grade 3: 14%
  diarrhea, all-grade: 16%
  diarrhea, grade ≥3: 2%
  drug-related rash, grade 3: 7%
All patients, n=57, text, all events grade ≤2
  Drug-related nausea, all grades: 37%
Cohort 1, 0.1 mg/kg, n=1
  Any drug-related AE: 1 (100) n (%)
  Drug-related AEs of grade 3: 0 n (%)
  Drug-related AEs of grade 4: 0 n (%)
  Drug-related diarrhea, all grades: 0 n (%)
  Drug-related diarrhea, grade 3: 0 n (%)
  Drug-related fatigue, all grades: 0 n (%)
  Drug-related fatigue, grade 3: 0 n (%)
  Drug-related hyperglycemia, all grades: 0 n (%)
  Drug-related hyperglycemia, grade 3: 0 n (%)
  Drug-related hypertension, all grades: 0 n (%)
  Drug-related hypertension, grade 3: 0 n (%)
  Drug-related nausea, all grades: 0 n (%)
  Drug-related nausea, grade 3: 0 n (%)
  Drug-related oral cavity mucositis, all grades: 0 n (%)
  Drug-related oral cavity mucositis, grade 3: 0 n (%)
  Drug-related rash/desquamation, all grades: 0 n (%)
  Drug-related rash/desquamation, grade 3: 0 n (%)
  Drug-related vomiting, all grades: 0 n (%)
  Drug-related vomiting, grade 3: 0 n (%)
Cohort 2, 0.2 mg/kg, n=3
  Any drug-related AE: 3 (100) n (%)
  Drug-related AEs of grade 3: 2 (67) n (%)
  Drug-related AEs of grade 4: 0 n (%)
  Drug-related diarrhea, all grades: 2 (67) n (%)
  Drug-related diarrhea, grade 3: 1 (33) n (%)
  Drug-related fatigue, all grades: 1 (33) n (%)
  Drug-related fatigue, grade 3: 0 n (%)
  Drug-related hyperglycemia, all grades: 1 (33) n (%)
  Drug-related hyperglycemia, grade 3: 0 n (%)
  Drug-related hypertension, all grades: 0 n (%)
  Drug-related hypertension, grade 3: 0 n (%)
  Drug-related nausea, all grades: 3 (100) n (%)
  Drug-related nausea, grade 3: 0 n (%)
  Drug-related oral cavity mucositis, all grades: 1 (33) n (%)
  Drug-related oral cavity mucositis, grade 3: 0 n (%)
  Drug-related rash/desquamation, all grades: 0 n (%)
  Drug-related rash/desquamation, grade 3: 0 n (%)
  Drug-related vomiting, all grades: 1 (33) n (%)
  Drug-related vomiting, grade 3: 0 n (%)
Cohort 3, 0.4 mg/kg, n=3
  Any drug-related AE: 2 (67) n (%)
  Drug-related AEs of grade 3: 1 (33) n (%)
  Drug-related AEs of grade 4: 0 n (%)
  Drug-related diarrhea, all grades: 0 n (%)
  Drug-related diarrhea, grade 3: 0 n (%)
  Drug-related fatigue, all grades: 0 n (%)
  Drug-related fatigue, grade 3: 0 n (%)
  Drug-related hyperglycemia, all grades: 1 (33) n (%)
  Drug-related hyperglycemia, grade 3: 0 n (%)
  Drug-related hypertension, all grades: 1 (33) n (%)
  Drug-related hypertension, grade 3: 1 (33) n (%)
  Drug-related nausea, all grades: 0 n (%)
  Drug-related nausea, grade 3: 0 n (%)
  Drug-related oral cavity mucositis, all grades: 0 n (%)
  Drug-related oral cavity mucositis, grade 3: 0 n (%)
  Drug-related rash/desquamation, all grades: 0 n (%)
  Drug-related rash/desquamation, grade 3: 0 n (%)
  Drug-related vomiting, all grades: 0 n (%)
  Drug-related vomiting, grade 3: 0 n (%)
Cohort 4, 0.8 mg/kg, n=7
  Any drug-related AE: 7 (100) n (%)
  Drug-related AEs of grade 3: 4 (57) n (%)
  Drug-related AEs of grade 4: 0 n (%)
  Drug-related diarrhea, all grades: 1 (14) n (%)
  Drug-related diarrhea, grade 3: 0 n (%)
  Drug-related fatigue, all grades: 0 n (%)
  Drug-related fatigue, grade 3: 0 n (%)
  Drug-related hyperglycemia, all grades: 7 (100) n (%)
